{"source": "ChEMBL document CHEMBL1799995", "about": "“17(R),18(S)-epoxyeicosatetraenoic acid, a potent eicosapentaenoic acid (EPA) derived regulator of cardiomyocyte contraction: structure-activity relationships and stable analogues” (J Med Chem, 2011)", "note": "Active and inactive are the calls of the source. No cut-off for these calls is given here."}
{"tested_on": "not listed separately", "test": "Metabolic stability in rat liver homogenates after 30 mins by LC-MS analysis", "format": "ADME, tissue-based", "conditions": "not given", "outline": "(§1)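 Compounds were incubated with rat liver homogenate plus NADPH for 30 min at 37 °C. Parent compound and hydroxy-metabolites were analysed by LC/MS.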", "units": {"remaining at 0.5 h": "%"}}
{"smiles": "CCC1OC1C/C=C\\C/C=C\\C/C=C\\C/C=C\\CCCC(=O)O", "note": "(stereo not given)", "remaining at 0.5 h": 20}
{"tested_on": "Liver", "test": "Metabolic stability in rat liver homogenates assessed as hydroxylation of compound by LC-MS analysis", "format": "ADME, tissue-based", "conditions": "tissue homogenate", "outline": "as §1"}
{"smiles": "CCC1OC1C/C=C\\C/C=C\\C/C=C\\C/C=C\\CCCC(=O)O", "note": "(stereo not given)", "Stability": "Unstable"}
{"tested_on": "not listed separately", "test": "Inhibition of (Z)-16-(2-(methylamino)-2-oxoacetamido)hexadec-11-enoic acid-induced negative chronotropic activity in neonatal Wistar rat Cardiomyocytes at 30 nM after 5 mins", "format": "functional, Cardiac muscle cell", "set-up": "scale not given: the % may be the effect or the level left", "conditions": "not given", "outline": "(§2)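 NRCMs from 1–2-day-old Wistar rats were cultured as monolayers in Halle SM 20-I medium with 10% heat-inactivated FCS and 2 μM fluorodeoxyuridine. Spontaneously beating clusters formed after 5–7 days (120–150 beats/min). Cells were preincubated with the test antagonist (30 nM final) for 5 min at 37 °C, then the agonist was added (30 nM final). Beating was counted under an inverted microscope.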", "units": {"Activity": "%"}}
{"smiles": "CCC1OC1C/C=C\\CCCC/C=C\\CCCCCCC(=O)O", "note": "(stereo not given)", "Activity": 90}
{"target": "T1, Bifunctional epoxide hydrolase 2 (Homo sapiens) (UniProt P34913)", "T1 sequence (whole entry)": "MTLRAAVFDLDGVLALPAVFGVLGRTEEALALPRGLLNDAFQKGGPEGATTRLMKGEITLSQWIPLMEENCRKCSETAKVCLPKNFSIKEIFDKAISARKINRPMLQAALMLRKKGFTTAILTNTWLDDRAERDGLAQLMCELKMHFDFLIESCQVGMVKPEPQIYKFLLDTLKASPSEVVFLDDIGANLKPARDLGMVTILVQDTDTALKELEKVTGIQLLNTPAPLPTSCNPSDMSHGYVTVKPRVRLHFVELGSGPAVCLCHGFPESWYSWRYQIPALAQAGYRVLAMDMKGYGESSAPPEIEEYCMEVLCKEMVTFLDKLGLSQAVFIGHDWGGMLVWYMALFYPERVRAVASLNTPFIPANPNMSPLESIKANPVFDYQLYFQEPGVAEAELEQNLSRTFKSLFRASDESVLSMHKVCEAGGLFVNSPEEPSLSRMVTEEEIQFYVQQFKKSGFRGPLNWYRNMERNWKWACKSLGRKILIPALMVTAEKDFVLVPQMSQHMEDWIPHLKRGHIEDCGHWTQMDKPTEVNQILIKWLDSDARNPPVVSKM", "test": "Inhibition of soluble epoxide hydrolase at 5 uM", "conditions": "not given"}
{"smiles": "CNC(=O)C(=O)NCCCC/C=C\\CCCCCCCCCC(=O)O", "inhibition": "inactive"}
{"smiles": "CNC(=O)C(=O)NC/C=C\\CCCCCCCCCCCCC(=O)O", "inhibition": "inactive"}
{"tested_on": "Liver", "test": "Metabolic stability in rat liver homogenates assessed as formation of regioisomeric hydroxy metabolite after 30 mins by LC-MS analysis", "format": "ADME, tissue-based", "conditions": "tissue homogenate, 0.5 h", "outline": "as §1"}
{"smiles": "CNC(=O)C(=O)NCCCC/C=C\\CCCCCCCCCC(=O)O", "Stability": "Stable"}
{"tested_on": "not listed separately", "test": "Inhibition of (5Z,8Z,11Z,14Z)-16-(3-ethyloxiran-2-yl)hexadeca-5,8,11,14-tetraenoic acid-induced negative chronotropic activity in neonatal Wistar rat Cardiomyocytes at 30 nM after 5 mins", "format": "functional, Cardiac muscle cell", "set-up": "scale not given: the % may be the effect or the level left", "conditions": "not given", "outline": "as §2", "units": {"Activity": "%"}}
{"smiles": "CCC1OC1C/C=C\\CCCC/C=C\\CCCCCCC(=O)O", "note": "(stereo not given)", "Activity": 90}
{"tested_on": "not listed separately", "test": "Inhibition of (5Z,11Z)-16-(3-ethyloxiran-2-yl)hexadeca-5,11-dienoic acid-induced negative chronotropic activity in neonatal Wistar rat Cardiomyocytes at 30 nM after 5 mins", "format": "functional, Cardiac muscle cell", "set-up": "scale not given: the % may be the effect or the level left", "conditions": "not given", "outline": "as §2", "units": {"Activity": "%"}}
{"smiles": "CCC1OC1C/C=C\\CCCC/C=C\\CCCCCCC(=O)O", "note": "(stereo not given)", "Activity": 90}
{"tested_on": "not listed separately", "test": "Metabolic stability in rat liver homogenates assessed as compound remaining after 30 mins by LC-MS analysis", "format": "ADME, tissue-based", "conditions": "not given", "outline": "as §1", "units": {"remaining at 0.5 h": "%"}}
{"smiles": "CNC(=O)C(=O)NCCCC/C=C\\CCCCCCCCCC(=O)O", "remaining at 0.5 h": "> 85"}
{"tested_on": "Liver", "test": "Metabolic stability in rat liver homogenates assessed as formation of vic-diol 4 by LC-MS analysis", "format": "ADME, tissue-based", "conditions": "tissue homogenate"}
{"smiles": "CCC1OC1C/C=C\\C/C=C\\C/C=C\\C/C=C\\CCCC(=O)O", "note": "(stereo not given)", "Stability": "Unstable"}
{"tested_on": "Cardiac muscle cell", "test": "Negative chronotropic activity in neonatal Wistar rat Cardiomyocytes assessed as change in heart beating at > 5 nM after 5 mins at 37 degC", "format": "functional, cell-based", "conditions": "not given"}
{"smiles": "CCNC(=O)NCCCC/C=C\\CCCCCCCCCC(=O)O", "Activity": "Active"}
{"smiles": "CNC(=O)C(=O)NCCCC/C=C\\CCCCCCCCCC(=O)O", "Activity": "Active"}
{"smiles": "CC[C@@H]1O[C@@H]1C/C=C\\C/C=C\\C/C=C\\C/C=C\\CCCC(=O)O", "Activity": "Active"}
{"smiles": "CNC(=O)C(=O)NCCCC/C=C/CCCCCCCCCC(=O)O", "Activity": "inactive"}
{"target": "T1, Bifunctional epoxide hydrolase 2 (Homo sapiens)", "conditions": "1 to 5 uM"}
{"smiles": "CCNC(=O)NCCCC/C=C\\CCCCCCCCCC(=O)O", "inhibition": "Dose-dependent effect"}
{"tested_on": "not listed separately", "test": "Negative chronotropic activity in neonatal Wistar rat Cardiomyocytes assessed as change in heart beating after 5 mins at 37 degC", "format": "functional, cell-based", "conditions": "cardiac muscle cell", "outline": "(§3)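 NRCMs from 1–2-day-old Wistar rats were cultured as monolayers in Halle SM 20-I medium with 10% heat-inactivated FCS and 2 μM fluorodeoxyuridine. Spontaneously beating clusters formed after 5–7 days (120–150 beats/min at 37 °C, inverted microscope). Compounds came from 1000-fold ethanol stocks and were tested at 30 nM final. Beating rates of 6–8 clusters were counted before and 5 min after addition. The change in beats/min is given as mean ± SE, n = 18–40 clusters from ≥3 independent cultures.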", "units": {"EC50": "nM"}}
{"smiles": "CC[C@@H]1O[C@@H]1C/C=C\\C/C=C\\C/C=C\\C/C=C\\CCCC(=O)O", "EC50": 1}
{"tested_on": "not listed separately", "test": "Negative chronotropic activity in neonatal Wistar rat Cardiomyocytes assessed as change in heart beating at 30 nM and at 37 degC after 5 mins", "format": "functional, Cardiac muscle cell", "conditions": "not given", "outline": "as §3", "units": {"Activity": "bpm"}}
{"smiles": "CC[C@H]1O[C@H]1CCCC/C=C\\CCCCCCCCCC(=O)O", "Activity": 3.3}
{"smiles": "O=C(O)CCCCCCCCC/C=C\\CCCC[C@@H]1O[C@@H]1CCO", "Activity": -1.4}
{"smiles": "CCNC(=O)NCCCC/C=C\\CCCCCCCCCC(=O)O", "Activity": -27}
{"smiles": "CCN(C)C(=O)N(C)CCCC/C=C\\CCCCCCCCCC(=O)O", "Activity": -5.8}
{"smiles": "CCCC(=O)NCCCC/C=C\\CCCCCCCCCC(=O)O", "Activity": -1.6}
{"smiles": "CC[C@@H]1O[C@@H]1CCCC/C=C\\CCCCCCCCCC(=O)O", "Activity": -20.3}
{"smiles": "CCCNC(=O)CCCC/C=C\\CCCCCCCCCC(=O)O", "Activity": -4.7}
{"smiles": "CNC(=O)C(=O)NCCCCC#CCCCCCCCCCC(=O)O", "Activity": -2.6}
{"smiles": "CNC(=O)C(=O)NCCCC/C=C\\CCCCCCCCCC(=O)O", "Activity": -33.7}
{"smiles": "CCCC(=O)N(CCCC/C=C\\CCCCCCCCCC(=O)O)C(C)C", "Activity": 0.2}
{"smiles": "CC[C@@H]1O[C@@H]1C/C=C\\CCCCCCCCCCCCC(=O)O", "Activity": -21.1}
{"smiles": "CC[C@@H]1O[C@@H]1C/C=C\\C/C=C\\C/C=C\\C/C=C\\CCCC(=O)O", "Activity": -21.3}
{"smiles": "CCC1OC1C/C=C\\CCCCCCCCCCCCC(=O)O", "note": "(stereo not given)", "Activity": -1.2}
{"smiles": "CCC1OC1C/C=C\\CCCCCCC/C=C\\CCCC(=O)O", "note": "(stereo not given)", "Activity": 0}
{"smiles": "CC[C@H]1O[C@H]1C/C=C\\CCCCCCCCCCCCC(=O)O", "Activity": 0.7}
{"smiles": "CCCCNC(=O)CCC/C=C\\CCCCCCCCCC(=O)O", "Activity": -22.4}
{"smiles": "CCC1OC1CCCCCCCCCC/C=C\\CCCC(=O)O", "note": "(stereo not given)", "Activity": -0.6}
{"smiles": "CCC1OC1C/C=C\\CCCC/C=C\\CCCCCCC(=O)O", "note": "(stereo not given)", "Activity": -2.7}
{"smiles": "CCCC(=O)NC/C=C\\CCCCCCCCCCCCC(=O)O", "Activity": 12.8}
{"smiles": "CCC(O)C(O)C/C=C\\C/C=C\\C/C=C\\C/C=C\\CCCC(=O)O", "note": "(stereo not given)", "Activity": 0}
{"smiles": "CCNC(=O)NC/C=C\\CCCCCCCCCCCCC(=O)O", "Activity": 17.8}
{"smiles": "CNC(=O)C(=O)NCCCC/C=C/CCCCCCCCCC(=O)O", "Activity": -4.7}
{"smiles": "O=C(O)CCCCCCCCC/C=C\\CCCC[C@H]1O[C@H]1CCO", "Activity": -4.8}
{"smiles": "CC[C@H]1O[C@H]1C/C=C\\C/C=C\\C/C=C\\C/C=C\\CCCC(=O)O", "Activity": 1.3}
{"smiles": "CCC1OC1CCCCCCC/C=C\\CCCCCCC(=O)O", "note": "(stereo not given)", "Activity": -0.6}
{"smiles": "CCC1OC1C/C=C\\C/C=C\\C/C=C\\C/C=C\\CCCC(=O)O", "note": "(stereo not given)", "Activity": -22.5}
{"smiles": "CCC1OC1CCCC/C=C\\CCCC/C=C\\CCCC(=O)O", "note": "(stereo not given)", "Activity": -19.8}
{"smiles": "CCC1OC1CCCC/C=C\\CCCCCCCCCC(=O)O", "note": "(stereo not given)", "Activity": -18.3}
{"smiles": "CCC1OC1CCCCCCCCCCCCCCCC(=O)O", "note": "(stereo not given)", "Activity": 0.8}
{"smiles": "CNC(=O)C(=O)NC/C=C\\CCCCCCCCCCCCC(=O)O", "Activity": -1.3}
{"tested_on": "Cardiac muscle cell", "test": "Inhibition of (Z)-16-(3-ethyloxiran-2-yl)hexadec-11-enoic acid -induced negative chronotropic activity in neonatal Wistar rat Cardiomyocytes at 30 nM after 5 mins", "format": "functional, cell-based", "conditions": "not given", "outline": "as §2"}
{"smiles": "CCC1OC1C/C=C\\CCCCCCCCCCCCC(=O)O", "note": "(stereo not given)", "Activity": "Active"}
{"smiles": "CCC1OC1C/C=C\\CCCC/C=C\\CCCCCCC(=O)O", "note": "(stereo not given)", "Activity": "Active"}
{"tested_on": "Liver", "test": "Metabolic stability in rat liver homogenates assessed as epoxidation of compound by LC-MS analysis", "format": "ADME, tissue-based", "conditions": "tissue homogenate"}
{"smiles": "CCC1OC1C/C=C\\C/C=C\\C/C=C\\C/C=C\\CCCC(=O)O", "note": "(stereo not given)", "Stability": "Unstable"}
{"tested_on": "not listed separately", "test": "Inhibition of EPA-induced negative chronotropic activity in neonatal Wistar rat Cardiomyocytes at 30 nM after 5 mins", "format": "functional, Cardiac muscle cell", "set-up": "scale not given: the % may be the effect or the level left", "conditions": "not given", "units": {"Activity": "%"}}
{"smiles": "CCC1OC1C/C=C\\CCCC/C=C\\CCCCCCC(=O)O", "note": "(stereo not given)", "Activity": 90}
